Published values gathered from unrelated publications.
Protocols differ between the studies behind these lines.
Target: Dual specificity mitogen-activated protein kinase kinase 1 (MAP2K1, Homo sapiens, UniProt Q02750)

SMILES	test	setting	quantity	value
Cn1cncc1[C@](O)(COc1ccc(C#N)cc1-c1ccc(OC(F)(F)F)cc1)c1ccc(C#N)cc1	cell-free assay, competition with immobilised ligand	1 µM	remaining binding	100%
O=c1[nH]c2ccccc2n1C1CCN(Cc2ccc(-c3[nH]c4cc5ncnc5cc4nc3-c3ccccc3)cc2)CC1	cell-free assay	0.5 µM	remaining signal	96.8%
C#Cc1n[nH]c2c(-c3cn([C@@H](C)c4ccccn4)c(=O)[nH]c3=O)cc(F)cc12	enzyme activity, inhibitor	0.1 µM	inhibition	12%
CC(C)(C)c1cc(C=C(C#N)C#N)cc(Br)c1O	enzyme activity, inhibitor	0.5 µM	remaining activity	90.8%
Cn1cc(-c2cccc(N3CCc4c(sc5c4CC(C)(C)C5)C3=O)c2CO)cc(Nc2ccncn2)c1=O	enzyme activity, inhibitor	1 µM	inhibition	0%
Nc1ncc(-c2nc(N3CCOCC3)nc(N3CCOCC3)n2)c(C(F)F)n1	binding, competition with immobilised ligand	10 µM	remaining binding	83%
N#CC1(c2ccccn2)CCN(Cc2cc(C(=O)O)c(=O)n3ccccc23)CC1	cell-free assay, competition with immobilised ligand	1 µM	remaining binding	95%
COc1ncccc1-c1cnn2ccc(N3CCN(C(=O)OC(C)C)CC3)nc12	binding, competition with immobilised ligand	1 µM	remaining binding	100%
Cc1nn(C)cc1-c1nc2c(N3CCN(Cc4ccc(Cl)cc4)CC3)c(Cl)cnc2[nH]1	binding, competition with immobilised ligand	1 µM	remaining binding	100%
Cn1cc(-c2cc(F)cc(N3CCn4c(cc5c4CCCC5)C3=O)c2CO)cc(Nc2ccc(N3CCN(C4COC4)CC3)cn2)c1=O	enzyme activity, inhibitor	0.1 µM	inhibition	6%
C#Cc1n[nH]c2c(-c3cn([C@@H](C)c4ccccc4)c(=O)[nH]c3=O)cc(F)cc12	enzyme activity, inhibitor	0.1 µM	inhibition	6.6%
